Test results reported in ChEMBL document CHEMBL1828575, “Design, synthesis and antiproliferative activities of biarylolefins based on polyhydroxylated and carbohydrate scaffolds” (Eur J Med Chem, 2011).

Experiments:
PC-3 [1] = test: Cytotoxicity against human PC3 cells at 10^-6 M after 72 hrs by MTS assay; format: functional; details: PC-3, 72 h, read-out: GI
Summary of the method: (§1)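 Preliminary screen at 10^-5 and 10^-6 M. Cells were grown in RPMI with 10% fetal calf serum plus penicillin, streptomycin and fungizone under 5% CO₂, plated in 96-well plates, and dosed 24 h later from DMSO stocks (1% DMSO final, same in controls). After 72 h, MTS was added for 3 h at 37 °C and absorbance read at 490 nm. Inhibition was calculated as (1 − OD treated/OD control) × 100, in triplicate.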

SF-268 [2] = test: Cytotoxicity against human SF268 cells at 10^-6 M after 72 hrs by MTS assay; format: functional; details: SF-268, 72 h, read-out: GI; summary of the method: as §1
SK-OV-3 [3] = test: Cytotoxicity against human SKOV3 cells at 10^-6 M after 72 hrs by MTS assay; format: functional; details: SK-OV-3, 72 h, read-out: GI; summary of the method: as §1
OVCAR-8 [4] = test: Cytotoxicity against human OVCAR8 cells at 10^-6 M after 72 hrs by MTS assay; format: functional; details: OVCAR-8, 72 h, read-out: GI; summary of the method: as §1
MIA PaCa-2 [5] = test: Cytotoxicity against human MIAPaCa2 cells at 10^-6 M after 72 hrs by MTS assay; format: functional; details: MIA PaCa-2, 72 h, read-out: GI
HL-60 [6] = test: Cytotoxicity against human HL60 cells at 10^-6 M after 72 hrs by MTS assay; format: functional; details: HL-60, 72 h, read-out: GI
Summary of the method: (§2)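 Cells grown in RPMI with 10% fetal calf serum, penicillin, streptomycin and fungizone under 5% CO₂. Plated in 96-well plates and dosed 24 h later with compound in DMSO (1% final DMSO; controls got DMSO alone). After 72 h, MTS was added for 3 h at 37 °C and A490 read. Inhibition = (1 − OD treated/OD control) × 100, in triplicate.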

[7] = Cytotoxicity against human HL60R cells at 10^-6 M after 72 hrs by MTS assay; format: functional; details: read-out: GI; summary of the method: as §2
K562 [8] = test: Cytotoxicity against human K562 cells at 10^-6 M after 72 hrs by MTS assay; format: functional; details: K562, 72 h, read-out: GI; summary of the method: as §2
[9] = Cytotoxicity against human Hs 578T cells assessed as cellular growth at 10 uM after 48 hrs by SRB assay; format: functional
SW-620 = test: Cytotoxicity against human SW620 cells assessed as cellular growth at 10 uM after 48 hrs by SRB assay; format: functional
HCT-116 [10] = test: Cytotoxicity against human HCT116 cells at 10^-5 M after 72 hrs by MTS assay; format: functional; details: HCT-116, 72 h, read-out: GI; summary of the method: as §2
HT-29 [11] = test: Cytotoxicity against human HT-29 cells at 10^-5 M after 72 hrs by MTS assay; format: functional; details: HT-29, 72 h, read-out: GI; summary of the method: as §2
HCT-15 [12] = test: Cytotoxicity against human HCT15 cells at 10^-5 M after 72 hrs by MTS assay; format: functional; details: HCT-15, 72 h, read-out: GI; summary of the method: as §2
MCF7 [13] = test: Cytotoxicity against human MCF7 cells at 10^-5 M after 72 hrs by MTS assay; format: functional; details: MCF7, 72 h, read-out: GI
[14] = Cytotoxicity against human MDA231 cells at 10^-5 M after 72 hrs by MTS assay; format: functional; details: MDA-MB-231, 72 h, read-out: GI; summary of the method: as §1
A549 [15] = test: Cytotoxicity against human A549 cells at 10^-5 M after 72 hrs by MTS assay; format: functional; details: A549, 72 h, read-out: GI; summary of the method: as §2
PC-3 [16] = test: Cytotoxicity against human PC3 cells at 10^-5 M after 72 hrs by MTS assay; format: functional; details: PC-3, 72 h, read-out: GI; summary of the method: as §1
SF-268 [17] = test: Cytotoxicity against human SF268 cells at 10^-5 M after 72 hrs by MTS assay; format: functional; details: SF-268, 72 h, read-out: GI; summary of the method: as §1
SK-OV-3 [18] = test: Cytotoxicity against human SKOV3 cells at 10^-5 M after 72 hrs by MTS assay; format: functional; details: SK-OV-3, 72 h, read-out: GI; summary of the method: as §1
OVCAR-8 [19] = test: Cytotoxicity against human OVCAR8 cells at 10^-5 M after 72 hrs by MTS assay; format: functional; details: OVCAR-8, 72 h, read-out: GI; summary of the method: as §1
MIA PaCa-2 [20] = test: Cytotoxicity against human MIAPaCa2 cells at 10^-5 M after 72 hrs by MTS assay; format: functional; details: MIA PaCa-2, 72 h, read-out: GI
HL-60 [21] = test: Cytotoxicity against human HL60 cells at 10^-5 M after 72 hrs by MTS assay; format: functional; details: HL-60, 72 h, read-out: GI; summary of the method: as §2
[22] = Cytotoxicity against human HL60R cells at 10^-5 M after 72 hrs by MTS assay; format: functional, HL-60; details: read-out: GI; summary of the method: as §2
K562 [23] = test: Cytotoxicity against human K562 cells at 10^-5 M after 72 hrs by MTS assay; format: functional; details: K562, 72 h, read-out: GI; summary of the method: as §2
HCC 2998 = test: Cytotoxicity against human HCC2998 cells assessed as cellular growth at 10 uM after 48 hrs by SRB assay; format: functional
Summary of the method: (§3)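 NCI60 single-dose screen of cells in RPMI 1640 with 5% FBS and 2 mM L-glutamine, preincubated 24 h at 37 °C, 5% CO₂. Cells were then exposed 48 h to compound added from DMSO stock. TCA-fixed, stained with 0.4% SRB in 1% acetic acid, dye solubilised in 10 mM Tris base and read at 515 nm. Growth is given as percent of untreated control.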

SK-MEL-28 = test: Cytotoxicity against human SK-MEL-28 cells assessed as cellular growth at 10 uM after 48 hrs by SRB assay; format: functional
A498 = test: Cytotoxicity against human A498 cells assessed as cellular growth at 10 uM after 48 hrs by SRB assay; format: functional; summary of the method: as §3
RXF 393 = test: Cytotoxicity against human RXF393 cells assessed as cellular growth at 10 uM after 48 hrs by SRB assay; format: functional
M14 = test: Antitumor activity against human M14 cells after 48 hrs by SRB assay; format: functional; details: M14, 48 h
Summary of the method: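 NCI60 panel in RPMI 1640 with 5% FBS and 2 mM L-glutamine. Cells were plated at 5000–40,000/well by doubling time, held 24 h, then time-zero plates were TCA-fixed. Five concentrations (10-fold or half-log dilutions of DMSO stocks) were applied for 48 h at 37 °C, 5% CO2. Cells were fixed with cold TCA (10% final adherent, 16% suspension) and stained with 0.4% SRB. Bound dye was dissolved in 10 mM Tris and read at 515 nm. GI50, TGI and LC50 were calculated per line.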

HCT-116 [24] = test: Cytotoxicity against human HCT116 cells at 10^-6 M after 72 hrs by MTS assay; format: functional; details: HCT-116, 72 h, read-out: GI; summary of the method: as §2
HT-29 [25] = test: Cytotoxicity against human HT-29 cells at 10^-6 M after 72 hrs by MTS assay; format: functional; details: HT-29, 72 h, read-out: GI; summary of the method: as §2
HCT-15 [26] = test: Cytotoxicity against human HCT15 cells at 10^-6 M after 72 hrs by MTS assay; format: functional; details: HCT-15, 72 h, read-out: GI; summary of the method: as §2
MCF7 [27] = test: Cytotoxicity against human MCF7 cells at 10^-6 M after 72 hrs by MTS assay; format: functional; details: MCF7, 72 h, read-out: GI
[28] = Cytotoxicity against human MDA231 cells at 10^-6 M after 72 hrs by MTS assay; format: functional; details: MDA-MB-231, 72 h, read-out: GI; summary of the method: as §1
A549 [29] = test: Cytotoxicity against human A549 cells at 10^-6 M after 72 hrs by MTS assay; format: functional; details: A549, 72 h, read-out: GI; summary of the method: as §2

`COc1ccc(/C(=C2/O[C@@H]([C@H]3COC(C)(C)O3)[C@H]3OC(C)(C)O[C@@H]23)c2cc(OC)c(OC)c(OC)c2)cc1O` gave an inhibition of growth at 1 µM (PC-3 [1]) of 0%, an inhibition of growth at 1 µM (SF-268 [2]) of 7% and an inhibition of growth at 1 µM (SK-OV-3 [3]) of 0%. The inhibition of growth at 1 µM (OVCAR-8 [4]) was 0%, the inhibition of growth at 1 µM (MIA PaCa-2 [5]) was 0% and the inhibition of growth at 1 µM (HL-60 [6]) was 2%. For the same compound, the inhibition of growth at 1 µM [7] was 8%, the inhibition of growth at 1 µM (K562 [8]) was 2% and the Activity [9] was 22.15%. The Activity (SW-620) was 15.44%, the inhibition of growth at 10 µM (HCT-116 [10]) was 39% and the inhibition of growth at 10 µM (HT-29 [11]) was 3%. For the same compound, the inhibition of growth at 10 µM (HCT-15 [12]) was 66%, the inhibition of growth at 10 µM (MCF7 [13]) was 20% and the inhibition of growth at 10 µM [14] was 79%. The inhibition of growth at 10 µM (A549 [15]) was 35%, the inhibition of growth at 10 µM (PC-3 [16]) was 71% and the inhibition of growth at 10 µM (SF-268 [17]) was 68%. The inhibition of growth at 10 µM (SK-OV-3 [18]) was 48%, the inhibition of growth at 10 µM (OVCAR-8 [19]) was 17% and the inhibition of growth at 10 µM (MIA PaCa-2 [20]) was 30%. It also gave an inhibition of growth at 10 µM (HL-60 [21]) of 69%, an inhibition of growth at 10 µM [22] of 63% and an inhibition of growth at 10 µM (K562 [23]) of 82%. For the same compound, the Activity (HCC 2998) was 102.13%, the Activity (SK-MEL-28) was 59.6% and the Activity (A498) was 63.35%. For the same compound, the Activity (RXF 393) was 81.92%, the GI50 (M14; read-out: GI50) was 2.4 µM and the CC50 (M14; read-out: LC50 (the source's name)) was > 100 µM. The TGI (M14; read-out: TGI) was 5.9 µM, the GI50 (M14; read-out: pGI50 (converted)) was 2.4 µM and the CC50 (M14; read-out: pLC50 (the source's name) (converted)) was > 100 µM. It also gave a TGI (M14; read-out: pTGI (converted)) of 5.89 µM, an inhibition of growth at 1 µM (HCT-116 [24]) of 0% and an inhibition of growth at 1 µM (HT-29 [25]) of 2%. For the same compound, the inhibition of growth at 1 µM (HCT-15 [26]) was 3%, the inhibition of growth at 1 µM (MCF7 [27]) was 0% and the inhibition of growth at 1 µM [28] was 0%. For the same compound, the inhibition of growth at 1 µM (A549 [29]) was 1%.
